# Results reported in ChEMBL document CHEMBL2331319, “Development of N-Hydroxycinnamamide-Based Histone Deacetylase Inhibitors with Indole-Containing Cap Group” (ACS Med Chem Lett, 2013).
# Calls of active or inactive are those of the source. No cut-off for these calls is given here.
# Experiments:
# Histone deacetylase = test: Inhibition of HDAC in human HeLa cell nuclear extract using Boc-Lys(acetyl)-AMC as substrate preincubated with enzyme for 5 mins prior to substrate addition measured after 30 mins by fluorescence assay; format: protein assay
# U-937 [1] = test: Antitumor activity against human U937 cells xenografted in athymic nude mouse assessed as tumor growth inhibition at 20 mg/kg/day, po administered 10 days after tumor inoculation for 3 weeks measured every three days by vernier caliper; format: functional; details: read-out: TGI
# Summary of the method: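 U937 xenografts in nude mice, seven mice per group. Tamibarotene served as the positive control. Growth curves of the implanted tumours were followed over the treatment period and reported as mean ± SD.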
# U-937 [2] = test: Antitumor activity against human U937 cells xenografted in athymic nude mouse assessed as T/C ratio at 20 mg/kg/day, po administered 10 days after tumor inoculation for 3 weeks; format: functional
# HCT-116 = test: Inhibition of human HCT116 cell proliferation after 48 hrs by MTT assay; format: functional, cell-based; details: HCT-116, 48 h
# A549 = test: Inhibition of human A549 cell proliferation after 48 hrs by MTT assay; format: functional, cell-based; details: A549, 48 h
# PC-3 = test: Inhibition of human PC3 cell proliferation after 48 hrs by MTT assay; format: functional, cell-based; details: PC-3, 48 h
# MDA-MB-231 [3] = test: cells; format: functional, cell-based; details: Homo sapiens, MDA-MB-231, 48 h
# [4] = Inhibition of human ES2 cell proliferation after 48 hrs by MTT assay; format: functional, cell-based; details: ES-2, 48 h
# U-937 [5] = test: Inhibition of human U937 cell proliferation after 48 hrs by MTT assay; format: functional, cell-based; details: U-937, 48 h
# Mus musculus [6] = test: Toxicity in athymic nude mouse xenografted with human U937 cells assessed as liver injury at 60 mg/kg/day, po administered 10 days after tumor inoculation for 3 weeks; format: organism-based, U-937; set-up: route oral; details: in vivo
# MDA-MB-231 [7] = test: Increase in histone H4 acetylation in human MDA-MB-231 cells at 1 uM after 3 to 24 hrs by Western blot analysis; format: functional, cell-based
# Summary of the method: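 MDA-MB-231 cells were exposed at 1 μM for 3 h and 24 h. Lysates were immunoblotted for acetylated histone H4, with β-actin as the loading control.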
# Mus musculus [8] = test: Toxicity in athymic nude mouse xenografted with human U937 cells assessed as body weight loss at 60 mg/kg/day, po administered 10 days after tumor inoculation for 3 weeks; format: organism-based, U-937; set-up: route oral; details: in vivo
# U-937 [9] = test: Antitumor activity against human U937 cells xenografted in athymic nude mouse assessed as T/C ratio at 60 mg/kg/day, po administered 10 days after tumor inoculation for 3 weeks; format: functional
# Summary of the method: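 U937 cells implanted in nude mice, seven per group; oral dosing with a positive-control group run alongside. Tumour growth was followed as a growth curve, data given as mean ± SD; efficacy was expressed as tumour growth inhibition and relative increment ratio.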
# Mus musculus [10] = test: Toxicity in athymic nude mouse xenografted with human U937 cells assessed as spleen injury at 60 mg/kg/day, po administered 10 days after tumor inoculation for 3 weeks; format: organism-based, U-937; set-up: route oral; details: in vivo
# U-937 [11] = test: Antitumor activity against human U937 cells xenografted in athymic nude mouse assessed as tumor growth inhibition at 60 mg/kg/day, po administered 10 days after tumor inoculation for 3 weeks measured every three days by vernier caliper; format: functional; details: read-out: TGI
# Summary of the method: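 U937 xenografts in nude mice, seven per group, with oral dosing and a reference agent as positive control. Tumour growth was followed as a growth curve, and the data are given as mean ± SD.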
structure (smiles),measurement,setting,value
COc1cc(/C=C/C(=O)NO)ccc1OC[C@H](Cc1c[nH]c2ccccc12)NS(=O)(=O)c1ccc(F)cc1,IC50,Histone deacetylase,1.06 µM
CC1(C)CCC(C)(C)c2cc(NC(=O)c3ccc(C(=O)O)cc3)ccc21 [TAMIBAROTENE],inhibition in vivo at 20 mg/kg/day,U-937 [1],33%
same,Activity,U-937 [2],85%
COc1cc(/C=C/C(=O)NO)ccc1OC[C@@H](N)Cc1c[nH]c2ccccc12.Cl,IC50,Histone deacetylase,2.91 µM
COc1cc(/C=C/C(=O)NO)ccc1OC[C@H](Cc1c[nH]c2ccccc12)NC(=O)CNC(=O)OC(C)(C)C,IC50,HCT-116,6 µM
same,IC50,A549,11.8 µM
same,IC50,PC-3,10.5 µM
same,IC50,MDA-MB-231 [3],7.2 µM
same,IC50,[4],29.2 µM
same,IC50,U-937 [5],3100 nM
same,IC50,Histone deacetylase,0.17 µM
COc1cc(CCC(=O)NO)ccc1OC[C@H](Cc1c[nH]c2ccccc12)NC(=O)OC(C)(C)C,IC50,Histone deacetylase,2.09 µM
COc1cc(/C=C/C(=O)NO)ccc1OC[C@H](Cc1c[nH]c2ccccc12)NC(=O)[C@@H]1CC2(CN1C(=O)OC(C)(C)C)SCCS2,IC50,Histone deacetylase,0.8 µM
COc1cc(/C=C/C(=O)NO)ccc1OC[C@H](Cc1c[nH]c2ccccc12)NC(=O)[C@H](Cc1c[nH]c2ccccc12)NC(=O)OC(C)(C)C,IC50,Histone deacetylase,0.49 µM
O=C(CCCCCCC(=O)Nc1ccccc1)NO [VORINOSTAT],IC50,[4],12.7 µM
same,IC50,U-937 [5],2300 nM
COc1cc(/C=C/C(=O)NO)ccc1OC[C@H](Cc1c[nH]c2ccccc12)NC(=O)OC(C)(C)C,IC50,Histone deacetylase,0.65 µM
COc1cc(/C=C/C(=O)NO)ccc1OC[C@H](Cc1c[nH]c2ccccc12)NS(=O)(=O)c1c(C(C)C)cc(C(C)C)cc1C(C)C,IC50,Histone deacetylase,ND(Insoluble)
CC[C@H](C)[C@H](NC(=O)OC(C)(C)C)C(=O)N[C@H](COc1ccc(/C=C/C(=O)NO)cc1OC)Cc1c[nH]c2ccccc12,IC50,Histone deacetylase,0.38 µM
COc1cc(/C=C/C(=O)NO)ccc1OC[C@H](Cc1c[nH]c2ccccc12)NC(=O)[C@H](CCCCNC(=O)OC(C)(C)C)NC(=O)OC(C)(C)C,IC50,Histone deacetylase,1.17 µM
COc1cc(/C=C/C(=O)NO)ccc1OC[C@H](Cc1c[nH]c2ccccc12)NC(=O)[C@H](CO)NC(=O)OC(C)(C)C,IC50,HCT-116,9.4 µM
same,IC50,A549,13.5 µM
same,IC50,PC-3,8.2 µM
same,IC50,MDA-MB-231 [3],11.7 µM
same,IC50,[4],9.5 µM
same,IC50,U-937 [5],3900 nM
same,IC50,Histone deacetylase,0.14 µM
COc1cc(/C=C/C(=O)NO)ccc1OC[C@H](Cc1c[nH]c2ccccc12)NC(=O)[C@H](Cc1ccc(O)cc1)NC(=O)OC(C)(C)C,IC50,Histone deacetylase,0.32 µM
COc1cc(/C=C/C(=O)NO)ccc1OC[C@H](Cc1c[nH]c2ccccc12)NS(=O)(=O)c1ccc(NC(C)=O)cc1,IC50,Histone deacetylase,0.71 µM
COc1cc(/C=C/C(=O)NO)ccc1OC[C@H](Cc1c[nH]c2ccccc12)NC(=O)[C@@H](NC(=O)OC(C)(C)C)C(C)C,IC50,Histone deacetylase,0.43 µM
COc1cc(/C=C/C(=O)NO)ccc1OC[C@H](Cc1c[nH]c2ccccc12)NC(=O)c1ccc(NC(=O)OC(C)(C)C)cc1,IC50,Histone deacetylase,0.73 µM
COc1cc(/C=C/C(=O)NO)ccc1OC[C@H](Cc1c[nH]c2ccccc12)NS(=O)(=O)c1ccc(Cl)cc1,IC50,Histone deacetylase,1.47 µM
COc1cc(/C=C/C(=O)NO)ccc1OC[C@H](Cc1c[nH]c2ccccc12)NC(=O)[C@H](Cc1ccccc1)NC(=O)OC(C)(C)C,IC50,Histone deacetylase,0.62 µM
COc1cc(/C=C/C(=O)NO)ccc1OC[C@H](Cc1c[nH]c2ccccc12)NC(=O)[C@@H](NC(=O)OC(C)(C)C)[C@@H](C)O,IC50,HCT-116,2.4 µM
same,IC50,A549,7 µM
same,IC50,PC-3,5.4 µM
same,IC50,MDA-MB-231 [3],7.2 µM
same,IC50,[4],8.9 µM
same,IC50,U-937 [5],2700 nM
same,IC50,Histone deacetylase,0.18 µM
COc1cc(/C=C/C(=O)NO)ccc1OC[C@H](Cc1c[nH]c2ccccc12)NC(=O)[C@H](C)NC(=O)OC(C)(C)C,IC50,HCT-116,3.8 µM
same,IC50,A549,4.2 µM
same,IC50,PC-3,10.4 µM
same,IC50,MDA-MB-231 [3],4.5 µM
same,IC50,[4],25.1 µM
same,IC50,U-937 [5],2200 nM
same,IC50,Histone deacetylase,0.16 µM
COc1cc(/C=C/C(=O)NO)ccc1OC[C@H](Cc1c[nH]c2ccccc12)NC(=O)[C@H](CC(C)C)NC(=O)OC(C)(C)C,IC50,Histone deacetylase,0.57 µM
COc1cc(/C=C/C(=O)NO)ccc1OC[C@H](Cc1c[nH]c2ccccc12)NC(=O)C1CCN(C(=O)OC(C)(C)C)CC1,IC50,Histone deacetylase,1.12 µM
COc1cc(/C=C/C(=O)NO)ccc1OC[C@H](Cc1c[nH]c2ccccc12)NC(=O)[C@H](CCSC)NC(=O)OC(C)(C)C,IC50,HCT-116,5.9 µM
same,IC50,A549,1.6 µM
same,IC50,PC-3,5.8 µM
same,IC50,MDA-MB-231 [3],6.8 µM
same,IC50,[4],4.4 µM
same,IC50,U-937 [5],2200 nM
same,IC50,Histone deacetylase,0.18 µM
COc1cc(/C=C/C(=O)NO)ccc1OC[C@H](Cc1c[nH]c2ccccc12)NC(=O)[C@@H]1CCCN1C(=O)OC(C)(C)C,IC50,Histone deacetylase,0.43 µM
CCCC(CCC)C(=O)N[C@H](COc1ccc(/C=C/C(=O)NO)cc1OC)Cc1c[nH]c2ccccc12,IC50,HCT-116,5.5 µM
same,IC50,A549,4.4 µM
same,IC50,PC-3,3.7 µM
same,IC50,MDA-MB-231 [3],3.1 µM
same,IC50,[4],5.4 µM
same,Activity,Mus musculus [6],Non-toxic
same,Activity,MDA-MB-231 [7],Active
same,Activity,Mus musculus [8],Non-toxic
same,Activity,U-937 [9],42%
same,IC50,U-937 [5],1800 nM
same,Activity,Mus musculus [10],Non-toxic
same,inhibition in vivo at 60 mg/kg/day,U-937 [11],53%
